CSN deneddyl inh – inhibitors of CSN-mediated cullin deneddylation, primary screen, biochemical, fluorescence polarization, uHTS; Purified CSN, SCF-Nedd8-OG deneddylation; inhibition, % at 12.5 µM; actives 0.38% (n = 360,000);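 active = pattern-corrected inhibition above about 35%, with an unprinted fluorescence ratio check between 0.5 and 1.5, limit read from the data, passing the limit was not always enough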
Target sequence (Q92905 whole entry, looked up, one chain of several): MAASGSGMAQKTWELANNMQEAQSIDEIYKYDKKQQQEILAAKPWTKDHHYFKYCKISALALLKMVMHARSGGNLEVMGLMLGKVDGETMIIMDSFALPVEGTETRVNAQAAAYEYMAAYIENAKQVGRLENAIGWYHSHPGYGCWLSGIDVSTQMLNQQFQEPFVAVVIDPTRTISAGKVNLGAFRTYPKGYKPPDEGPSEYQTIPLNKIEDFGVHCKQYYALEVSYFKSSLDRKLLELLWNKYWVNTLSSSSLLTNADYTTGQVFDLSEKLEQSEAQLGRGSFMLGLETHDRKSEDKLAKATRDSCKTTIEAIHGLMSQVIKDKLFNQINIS
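Detection – fluorescence polarization · System – HEK293T-derived human Csn5 enzyme · Controls – substrate-only high control, full reaction low control · Timing – 90 min, room temperature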
NR1D1 modulator – modulators of Rev-erb alpha DNA binding, primary screen, biochemical, FITC-DNA, fluorescence polarization, uHTS. actives 0.79% (n = 370,000). AID 1259318, 2017. Nuclear receptor subfamily 1 group D member 1 (Homo sapiens), P20393. Rev-erbα–FITC-DNA binding, 90 min. activity, % at 10 µM;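 active = activity above about 14%, limit read from the data; passing the limit was not always enough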
TPT1 inh – Candida albicans TPT1 enzyme inhibitors, primary screen, biochemical, fluorescence polarization | tRNA 2'-phosphotransferase TPT1 (Candida albicans SC5314) | recombinant caTPT1, FP RNA substrate dephosphorylation | inhibition, % at 5 µM | actives 0.81% (n = 300,000) | AID 1962, 2009;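 active = inhibition above the mean of all tested compounds plus 3 SD, set per screening campaign, cut at about 24% in these data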
HNF4A DNA FP – change in binding of human HNF4A to DNA, primary screen, biochemical, fluorescence polarization, FITC-DNA; 1 h; Hepatocyte nuclear factor 4-alpha (Homo sapiens), P41235; actives 0.3% (n = 360,000); AID 1224865, 2016; activity change, % at 10 µM; in the data active = activity change above about 30%, passing the limit was not always enough
caTPT1 confirm – Candida albicans TPT1 inhibitors, confirmation, biochemical, fluorescence polarization, triplicate. shares compounds with TPT1 inh. recombinant caTPT1, RNase T1 coupled. inhibition, % at 5 µM. actives 74% (n = 2,400). AID 2149, 2009;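 active = inhibition above the primary screen limit, the mean inhibition of all tested compounds plus 3 SD, cut at about 25% in these data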
RNase T1 counter – RNase T1 inhibitors, counter-screen for TPT1 inhibitor project, biochemical, fluorescence polarization; actives 83% (n = 2,400); RNase T1 cleavage, 1536-well; shares compounds with TPT1 inh; inhibition, % at 5 µM;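 active = inhibition above the solvent-only control well mean plus 3 SD, limit set per screening run, cut at about 23% in these data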;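 also: inhibitors block cleavage so intact labeled substrate keeps polarization high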
Target sequence (P00651 whole entry, looked up): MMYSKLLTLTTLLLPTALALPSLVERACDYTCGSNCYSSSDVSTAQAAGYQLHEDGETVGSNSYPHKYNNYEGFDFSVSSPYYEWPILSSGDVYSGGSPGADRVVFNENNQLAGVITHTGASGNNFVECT
Numbers stand for hits; - = inactive; . = not tested or not shown. This is a sample that favours compounds with a hit; in the whole collection about 1.7% have one here.

SMILES	CSN deneddyl inh	NR1D1 modulator	TPT1 inh	HNF4A DNA FP	caTPT1 confirm	RNase T1 counter
CCOC(=O)c1sc(NCc2ccco2)c(-c2nc3ccccc3s2)c1N	-	-	26	-	28	39
COc1cc([N+](=O)[O-])ccc1NC(=O)CN(C)C	-	-	26	-	-	-
Cc1ccc(O)c(NC(=O)c2noc3c2CCCCC3)c1	-	-	25	-	-	-
CCCC(=O)OC[C@H]1CN(C2CCCC2)S(=O)(=O)c2c(Oc3ccc(F)cc3)cccc2O1	.	-	.	.	.	.
Cc1cc(C)n2c(NC3CCCCC3)c(-c3ccc(F)cc3)nc2n1	-	-	.	-	.	.
CC(C)(C)NCC(O)COc1cccc2c1CCCC2=O (centres undefined)	.	-	.	.	.	.
N=c1oc2cc(O)ccc2cc1C(=O)Nc1nc2ccccc2s1	-	-	65	-	70	75
COCc1cn(-c2ccc3c(c2)[C@]2(CC(=O)N(C)C2c2ccccc2)C(=O)N3CC(C)C)nn1 (some centres undefined)	.	-	.	.	.	.
COc1ccc(C(=O)Nc2cc(Cl)c(Br)cc2C(=O)O)cc1	.	-	.	.	.	.
COc1ccc(/C=c2\s/c(=C/C(=O)c3ccc(C)cc3)[nH]c2=O)cc1OC	-	-	103	67	117	115
O=C(NCc1ccco1)OC1CCC12CCC(c1ccccc1)CC2 (centres undefined)	.	-	.	.	.	.
CC(=O)c1ccc(Oc2ccc(C(C)=O)cc2)cc1	-	-	-	-	.	.
C[C@@]12CC(=O)NC1N(C(=O)c1cccc(C(F)(F)F)c1)C(c1ccccc1OC(=O)c1cccc(C(F)(F)F)c1)C2 (some centres undefined)	-	-	-	-	.	.
COC(=O)C1CCCN(C(=O)C2CCN(S(=O)(=O)c3cccs3)CC2)C1 (centres undefined)	.	-	.	.	.	.
CC(C)C(=O)NC(=S)/C=C1/N(C)c2ccccc2C1(C)C	48	-	28	69	-	24
C[C@H]1CN(C(=O)OC(C)(C)C)CCN1c1ccc(Br)c(C#N)c1	.	-	.	.	.	.
ClCC1NCC(c2ccccc2Cl)c2c1[nH]c1ccccc21 (centres undefined)	-	-	89	-	-	-
COc1cc(/C=c2\sc3n(c2=O)C(c2ccccc2)C(c2ccccc2)=NN=3)ccc1O (centres undefined)	-	-	35	-	50	56
COc1cc2nc(/C=C/c3ccc(N(C)C)cc3)sc2cc1SC	-	-	155	-	153	138
Cc1cc(C)c2nc(NNC(=O)c3cc(=O)c4ccccc4o3)sc2c1	-	-	25	-	27	41
Cc1c(N=N/C(C(=O)Nc2ccccc2)=C(/O)c2ccccc2)c(=O)n(-c2ccccc2)n1C	-	-	55	-	54	67
CC(=O)OCCC(CC(C)C)NC(=O)[C@H](CC(C)C)NC(=O)OCc1ccccc1 (some centres undefined)	.	-	.	.	.	.
O=C(c1ccco1)N1CCN(C(=O)c2cccc3c2C(=O)N(C2CCCCC2)C3)CC1	-	-	27	-	-	26
NC(=O)c1c(NC(=O)C2c3ccccc3Oc3ccccc32)sc2c1CCCCC2	-	-	27	-	-	22
O=C(NCC(=O)N1CCCC1)c1ccc(Cl)cc1	-	-	-	-	.	.
SMILES	CSN deneddyl inh	NR1D1 modulator	TPT1 inh	HNF4A DNA FP	caTPT1 confirm	RNase T1 counter
N=C1/C(=C\c2coc3ccccc3c2=O)C(=O)N=C2SC(c3ccncc3)=NN12	-	-	79	-	71	84
Oc1c(Cl)cc(Cl)cc1/C=C/c1ccc2cccc(O)c2n1	-	-	56	-	51	59
CCOc1ccc(N2C(=O)CS/C2=C(\C(Cl)=C(Cl)Cl)[N+](=O)[O-])cc1	-	.	54	35	58	70
COc1ccc(-n2nnnc2SCC(=O)c2cc3ccccc3o2)cc1	-	-	32.1	-	25.5	34.9
CCCN1C(=O)/C(=C/c2ccncc2)SC1=S	-	-	-	-	.	.
COc1cccc(OC)c1C(=O)Nc1sc2c(c1C(N)=O)CCN(Cc1ccccc1)C2	-	-	-	-	.	.
CN1CCc2c(sc(/N=C/c3cc(Cl)ccc3O)c2C#N)C1	-	-	27	-	28	38
O=C(Nc1ccc(F)cc1)N(Cc1cccs1)Cc1cc2cc3c(cc2[nH]c1=O)OCO3	-	-	-	-	.	.
CCCNC(=O)C[C@H]1CC[C@H]2[C@@H](COc3ccc(NC(=O)Nc4ccccc4)cc3C(=O)N2C)O1	.	-	.	.	.	.
COc1cc(-c2ccc3oc(-c4ccsc4)cc(=O)c3c2)cc(OC)c1OC	-	-	.	-	.	.
CSc1nsc(/C=C/Nc2ccc(C)cc2)c1C#N	-	-	31	-	50	59
O=C(O)c1ccccc1C(=O)O	-	-	.	-	.	.
COC(=O)[C@]12C[C@H](CC(=O)NCc3cccc(C(F)(F)F)c3)C(=O)N(Cc3ccco3)C1=C[C@H](COCc1ccccc1)O[C@@H]2C	.	-	.	.	.	.
COc1ccc(CN=CC2=C(O)CNC2=O)cc1	-	-	-	-	.	.
NC(=O)c1c(NC(=O)C2COc3ccccc3O2)sc2c1CCN(Cc1ccccc1)C2 (centres undefined)	-	-	67	-	70	85
O=C(O)C(=O)/C(=C\c1cccc2ccccc12)c1ccc2ccccc2n1	-	-	49.0	-	89.1	102.3
O=c1[nH]c2cc3c(cc2cc1CN(Cc1ccccc1)Cc1nnnn1Cc1ccco1)OCCO3	-	-	.	-	.	.
CCCCOC(=O)c1ccc(NC(=O)CSC2=Nc3ccccc3C3CC=NN23)cc1 (centres undefined)	-	-	-	-	.	.
CC(C)CC1C(C#N)=C(N)SC(N)=C1C#N	-	-	70.4	-	86.6	94.5
CCCC[C@@H]1CNCCN1CCc1cccc(F)c1	-	-	-	-	.	.
Cc1ccc(C(=O)NC(=S)/C=C2\N(C)c3ccccc3C2(C)C)cc1	-	-	-	-	.	.
CCN1CC2=C(OC(N)=C(C#N)C2c2cccs2)/C(=C/c2cccs2)C1 (centres undefined)	-	-	34	-	25	36
CCOc1ccccc1C(=O)Nc1nccs1	-	-	27	-	-	-
CCOCCCNC(=O)C1CCN(S(=O)(=O)c2cc3c(cc2Br)CCN3C(=O)CC)CC1	.	-	.	.	.	.
CCc1cc2c(=O)[nH]c(-c3ccncc3)nc2s1	-	-	29	-	-	-
CN1CCN(C2=CC3=CC(=C(C#N)C#N)CCC3CC2)CC1 (centres undefined)	-	.	.	-	.	.
CN1/C(=C/C(=S)NC(=O)C2CCC2)C(C)(C)c2ccccc21	-	-	51	-	-	-
Cc1ccccc1N=Cc1cc2c(cc1O)OC(N)=C(C#N)C2c1ccccc1 (centres undefined)	-	-	53	-	73	82
Cc1ccc(OCC(=O)O/N=C(\N)c2ccccn2)cc1C	-	-	-	-	.	.

From PubChem
